The values that follow come from ChEMBL document CHEMBL1122905, “4-Deoxypyrido[1',2':1,2]imidazo[5,4-c]rifamycin SV derivatives. A new series of semisynthetic rifamycins with high antibacterial activity and low gastroenteric absorption” (1985).

The test system of experiment [1] is Klebsiella pneumoniae. In words: Antimicrobial activity derived as minimum inhibitory concentration are determined using brain-heart infusion medium against Klebsiella Pneumoniae Ottaviani. The format is functional. Put shortly: (§1)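 Broth dilution in brain-heart infusion. Inoculum 10^6 cells/mL. MIC taken as the lowest antibiotic concentration preventing visible growth after 24 h at 35 °C.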

Experiment [2] concerns Pseudomonas aeruginosa. In words: Antimicrobial activity derived as minimum inhibitory concentration are determined using brain-heart infusion medium against Pseudomonas aeruginosa ATCC 10145. The format is functional. Put shortly: as §1
Experiment [3] has as its system Salmonella paratyphi. Description: Antimicrobial activity derived as minimum inhibitory concentration are determined using brain-heart infusion medium against Salmonella paratyphi B0248 K(Sclavo). Type of experiment: functional, Salmonella enterica subsp. enterica serovar Paratyphi A. To be noted: Salmonella enterica. Put shortly:
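Broth dilution in brain-heart infusion. Inoculum 10^6 cells/mL. Incubated 24 h at 35 °C. MIC taken as the lowest antibiotic concentration that prevented visible growth.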

The subject of experiment [4] is Staphylococcus aureus. In words: Effective dose against Staphylococcus aureus in mice for peroral administration. The format is functional. The note with it: po.
The subject of experiment [5] is Escherichia coli. In words: Antimicrobial activity derived as minimum inhibitory concentration are determined using brain-heart infusion medium against Escherichia coli ML/35. The format is functional. Put shortly: as §1
In experiment [6] the test system is Staphylococcus aureus. Description: Antimicrobial activity derived as minimum inhibitory concentration are determined using brain-heart infusion medium against Staphylococcus aureus 209 P(FDA). The format is functional. Put shortly:
as §1

Experiment [7] deals with Staphylococcus aureus. In words: Effective dose against Staphylococcus aureus in mice for subcutaneous administration. The format is functional. To be noted: sc.
Experiment [8] concerns Staphylococcus aureus. Description: Effective dose against infection of the mice due to Staphylococcus aureus administered perorally. Type of experiment: functional. To be noted: po.

Values after ≈ are worked out from the molar mass of the structure shown.

The MIC is the smallest concentration in the dilution series that meets the test's criterion for growth inhibition. High values mean weaker potency, low ones greater potency. What is called ED50 is the dose at which the effect has come halfway, by size or by number of responders. A lower ED50 goes with greater potency. Consider `COC1/C=C/OC2(C)Oc3c(C)c(O)c4c(O)c(c(-[n+]5cccc(C(N)=O)c5)c(O)c4c3C2=O)NC(=O)/C(C)=C\C=C\C(C)C(O)C(C)C(O)C(C)C(OC(C)=O)C1C.[Br-]` (centres undefined), for which the MIC in experiment [1] was more than 50 µg/mL; in experiment [2], more than 50 µg/mL; in experiment [3], more than 50 µg/mL; in experiment [5], more than 50 µg/mL; in experiment [6] it was 0.1 µg/mL. In addition, the ED50 in experiment [4] is more than 20 mg/kg.

Take `COC1/C=C/OC2(C)Oc3c(C)c(O)c4c(O)c(c5c([n-]c6c7ccccc7cc[n+]65)c4c3C2=O)NC(=O)/C(C)=C\C=C\C(C)C(O)C(C)C(O)C(C)C(OC(C)=O)C1C` (centres undefined): the minimum inhibitory concentration (MIC) in experiment [1] is 12 µg/mL (≈ 14.6 µM); in experiment [2] it was 0.7 µg/mL (≈ 0.852 µM); in experiment [3], 3 µg/mL (≈ 3.65 µM); in experiment [5], 12 µg/mL (≈ 14.6 µM); in experiment [6] it was less than 0.005 µg/mL. Also, the ED50 stood at 2.22 mg/kg in experiment [4] and 0.81 mg/kg in experiment [7].

Regarding `COC1/C=C/OC2(C)Oc3c(C)c(O)c4c(O)c(c5c([n-]c6cc(C)cc[n+]65)c4c3C2=O)NC(=O)/C(C)=C\C=C\C(C)C(O)C(C)C(O)C(C)C(OC(C)=O)C1C` (centres undefined), the MIC in experiment [1] was 25 µg/mL (≈ 31.8 µM); in experiment [2], 15 µg/mL (≈ 19.1 µM); in experiment [3], 6 µg/mL (≈ 7.63 µM); in experiment [5], 6 µg/mL (≈ 7.63 µM); in experiment [6], less than 0.005 µg/mL. In experiment [8], this compound displayed an ED50 of more than 10 mg/kg.

With `COC(=O)c1ccc[n+](-c2c3c(O)c4c(O)c(C)c5c(c4c2O)C(=O)C(C)(O/C=C/C(OC)C(C)C(OC(C)=O)C(C)C(O)C(C)C(O)C(C)/C=C/C=C(/C)C(=O)N3)O5)c1.[Br-]` (centres undefined), the MIC is more than 50 µg/mL in experiment [1]; more than 50 µg/mL in experiment [2]; 25 µg/mL in experiment [3]; more than 50 µg/mL in experiment [5]; 0.07 µg/mL in experiment [6].

As for `COC1/C=C/OC2(C)Oc3c(C)c(O)c4c(O)c(c5c([n-]c6ccc(C)c[n+]65)c4c3C2=O)NC(=O)/C(C)=C\C=C\C(C)C(O)C(C)C(O)C(C)C(OC(C)=O)C1C` (centres undefined), the minimum inhibitory concentration (MIC) in experiment [1] is 12 µg/mL (≈ 15.3 µM); in experiment [2], 3 µg/mL (≈ 3.82 µM); in experiment [3] it was 6 µg/mL (≈ 7.63 µM); in experiment [5] it was 6 µg/mL (≈ 7.63 µM); in experiment [6], less than 0.005 µg/mL. The ED50 in experiment [4] is more than 5 mg/kg; in experiment [7], more than 2.5 mg/kg.

On to `COC1/C=C/OC2(C)Oc3c(C)c(O)c4c(O)c(c5c([n-]c6cccc[n+]65)c4c3C2=O)NC(=O)/C(C)=C\C=C\C(C)C(O)C(C)C(O)C(C)C(OC(C)=O)C1C` (centres undefined), for which the MIC is 6 µg/mL (≈ 7.77 µM) in experiment [1]; 6 µg/mL (≈ 7.77 µM) in experiment [2]; 3 µg/mL (≈ 3.89 µM) in experiment [3]; 3 µg/mL (≈ 3.89 µM) in experiment [5]; less than 0.005 µg/mL in experiment [6]. For the same compound, the ED50 in experiment [4] was found to be 10.3 mg/kg; in experiment [7] it was 0.21 mg/kg.

For the compound `CC[N+](CC)(CC)c1c2c(O)c3c(O)c(C)c4c(c3c1O)C(=O)C(C)(O/C=C/C(OC)C(C)C(OC(C)=O)C(C)C(O)C(C)C(O)C(C)/C=C/C=C(/C)C(=O)N2)O4.[Br-]` (centres undefined), the MIC in experiment [1] was 50 µg/mL; in experiment [2] it was 12 µg/mL; in experiment [3] it was 25 µg/mL; in experiment [5], more than 50 µg/mL; in experiment [6] it was 0.005 µg/mL. The compound further had an ED50 in experiment [4] of more than 20 mg/kg.

In the case of `COC1/C=C/OC2(C)Oc3c(C)c(O)c4c(O)c(c5c([n-]c6c(C)ccc[n+]65)c4c3C2=O)NC(=O)/C(C)=C\C=C\C(C)C(O)C(C)C(O)C(C)C(OC(C)=O)C1C` (centres undefined), the MIC in experiment [1] is 6 µg/mL (≈ 7.63 µM); in experiment [2] it was 0.7 µg/mL (≈ 0.891 µM); in experiment [3] it was 6 µg/mL (≈ 7.63 µM); in experiment [5], 6 µg/mL (≈ 7.63 µM); in experiment [6], less than 0.005 µg/mL. Moreover, the ED50 in experiment [4] was more than 10 mg/kg; in experiment [7], 0.47 mg/kg.

In the case of `COC1/C=C/OC2(C)Oc3c(C)c(O)c4c(O)c(c5c([n-]c6ccc(OCc7ccccc7)c[n+]65)c4c3C2=O)NC(=O)/C(C)=C\C=C\C(C)C(O)C(C)C(O)C(C)C(OC(C)=O)C1C` (centres undefined), the MIC is more than 50 µg/mL in experiment [1]; 50 µg/mL (≈ 56.9 µM) in experiment [2]; more than 50 µg/mL in experiment [3]; 50 µg/mL (≈ 56.9 µM) in experiment [5]; less than 0.005 µg/mL in experiment [6].

For `COC1/C=C/OC2(C)Oc3c(C)c(O)c4c(O)c(c(-[n+]5ccc(C(C)(C)C)cc5)c(O)c4c3C2=O)NC(=O)/C(C)=C\C=C\C(C)C(O)C(C)C(O)C(C)C(OC(C)=O)C1C.[Br-]` (centres undefined), the MIC in experiment [1] is more than 50 µg/mL; in experiment [2], more than 50 µg/mL; in experiment [3], more than 50 µg/mL; in experiment [5], more than 50 µg/mL; in experiment [6], 0.01 µg/mL.

As to `COC1/C=C/OC2(C)Oc3c(C)c(O)c4c(O)c(c(-[n+]5ccccc5)c(O)c4c3C2=O)NC(=O)/C(C)=C\C=C\C(C)C(O)C(C)C(O)C(C)C(OC(C)=O)C1C.[Br-]` (centres undefined), the MIC in experiment [1] is more than 50 µg/mL; in experiment [2], 12 µg/mL; in experiment [3], 50 µg/mL; in experiment [5] it was more than 50 µg/mL; in experiment [6], 0.005 µg/mL. The compound also gave an ED50 in experiment [4] of more than 20 mg/kg.

`CO[C@H]1/C=C/O[C@@]2(C)Oc3c(C)c(O)c4c(O)c(c(/C=N/N5CCN(C)CC5)c(O)c4c3C2=O)NC(=O)/C(C)=C\C=C\[C@H](C)[C@H](O)[C@@H](C)[C@@H](O)[C@@H](C)[C@H](OC(C)=O)[C@@H]1C` [RIFAMPIN]: the MIC is 25 µg/mL (≈ 30.4 µM) in experiment [1]; 12 µg/mL (≈ 14.6 µM) in experiment [2]; 12 µg/mL (≈ 14.6 µM) in experiment [3]; 6 µg/mL (≈ 7.29 µM) in experiment [5]; less than 0.005 µg/mL in experiment [6]. In addition, the ED50 in experiment [4] and in experiment [7] was 0.14 mg/kg throughout.
